In data set [1] the test system is Leishmania donovani. The data set is described as follows: Antileishmanial activity against DsRed2 expressing Leishmania donovani promastigote assessed as parasite death after 48 hrs by flow cytometry. The data set is classed as functional, organism-based.
Data set [2] can be described thus: Cytotoxicity against BALB/c mouse peritoneal macrophages after 48 hrs by MTT assay. It counts as cell-based. Conditions: peritoneal macrophage cell. The gist of the method:
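BALB/c peritoneal macrophages were seeded at 1×10^5 cells/well and exposed to 0.2 to 600 μM compound for 48 h at 37 °C under 5% CO2. Viability was read by MTT cleavage, with formazan extracted in 10% SDS for 18 h at 24 °C and absorbance read at 570 nm.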
For orientation: Tetrazolium dyes change colour on reduction, which living cells bring about.

In data set [3] the test system is Leishmania donovani. The experiment in a line: Antileishmanial activity against DsRed2 expressing Leishmania donovani amastigotes assessed as parasite death after 72 hrs by flow cytometry. Background: Flow cytometry measures light scatter and fluorescence of single cells or particles in a stream.
For data set [4], the system named is Macrophage. The data set is described as follows: Inhibition of IL6 production in DsRed2-Leishmania donovani promastigote infected in C57BL/6 mouse macrophages after 72 hrs by ELISA. The data set is classed as functional, cell-based. In a few lines: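 C57BL/6 bone marrow-derived macrophages (3.5×10^6 cells/well, quadruplicates) were infected with DsRed2-L. donovani promastigotes at 1:10 and treated for 72 h at 37 °C. Supernatant IL-6 was measured by ELISA and reported in pg/mL as mean ± SE.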
A general note: An ELISA detects its analyte on a solid surface through an enzyme-linked reagent.

The nature of data set [5]: Induction of NO production in C57BL/6 mouse macrophages after 72 hrs by Griess assay. The following applies: macrophage.
A short description of data set [6]: Selectivity index, ratio of CC50 for BALB/c mouse peritoneal macrophages to IC50 for DsRed2-Leishmania donovani amastigotes. The data set is classed as functional.

The source made the active and inactive calls. The rule behind the calls is not given here. Some results are limits rather than exact numbers.

Usually IC50 stands for the midpoint of a concentration-inhibition curve. As a reminder, the CC50 is the concentration at which the toxic effect on the cells reaches its halfway point. Higher therefore signals better tolerance by the cells. As to SODIUM ANTIMONY GLUCONATE, the IC50 in data set [1] (read-out: IC50) was 307 µM. The same compound registered a cytotoxic concentration (CC50) in data set [2] of 53.4 µM.
Turning to `C=CCc1ccc(Oc2cc([C@H](O)C=C)cc(OC)c2O)c(OC)c1`, the IC50 was 102 µM in data set [3] and “Not Active” in data set [1]. In data set [4], the inhibition result is “Active”. In data set [5], the Activity result is “Non-toxic”. Further, the “Ratio CC50/IC50” value in data set [6] was over 2.9. In addition, the CC50 in data set [2] is over 292 µM.

These data come from ChEMBL document CHEMBL3576766, “Immunomodulatory and Antileishmanial Activity of Phenylpropanoid Dimers Isolated from Nectandra leucantha” (J Nat Prod, 2015).
